ChEMBL document CHEMBL1121569, “Analogues of chloramphenicol: circular dichroism spectra, inhibition of ribosomal peptidyltransferase, and possible mechanism of action” (J Med Chem, 1980)

What was measured:
[1] = Dissociation constant (pKa); format: physicochemical
Escherichia coli [2] = assay: Evaluated for the concentration required for a 50% inhibition of N-acetyl-L-[14C] phenylalanylpuromycin formation; format: functional
Procedure, shortened: (§1)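 Cell-free puromycin reaction with E. coli MRE-600 70S ribosomes (NH4Cl-washed, 4.0 A260 units) in 0.1 mL containing 0.05 M Tris-HCl pH 7.4, 0.1 M NH4Cl, 0.01 M MgCl2, 10 μg poly(U), 0.20 A260 unit N-Ac-[14C]Phe-tRNA, puromycin and inhibitor. Incubated at 37 °C for 30 min. Product extracted into ethyl acetate and counted by scintillation. Single-point inhibition was read at 8×10^-4 M.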

[3] = Evaluated for the inhibition constant determined from the Dixon and slope vs. inhibitor concentration plots; format: functional, Escherichia coli
Procedure, shortened: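 Ki values came from the E. coli MRE-600 70S ribosome puromycin reaction, using poly(U), N-Ac-[14C]Phe-tRNA and puromycin in Tris-HCl pH 7.4 with NH4Cl and MgCl2, at 37 °C for 30 min. Inhibitor concentration was varied. Ethyl acetate-extracted product was counted by scintillation. Ki was derived from Dixon plots built by linear regression and from slope versus inhibitor concentration plots.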

Escherichia coli [4] = assay: Evaluated for percent inhibition against N-acetyl-L-[14C] phenylalanylpuromycin formation at 8e-4M; format: functional; procedure, shortened: as §1
Escherichia coli [5] = assay: Generation rate constant […] obtained from the inhibition of growth of Escherichia coli cells; format: organism-based

Structure (SMILES)	pKa [1]	Ki [3] [µM]	Log k (Escherichia coli [5])	ID50 (Escherichia coli [2]) [µM]	inhibition (Escherichia coli [4]) [%]
O=C(NC(CO)C(O)c1ccc([N+](=O)[O-])cc1)C1CCC1 (configuration not stated)	4.79	–	–	–	10
O=C(NC(CO)C(O)c1ccc([N+](=O)[O-])cc1)C1CC1 (configuration not stated)	4.83	–	–	–	20
O=C(NC(CO)C(O)c1ccc([N+](=O)[O-])cc1)C(Cl)(Cl)Cl (configuration not stated)	0.65	3	0.75	250	–
O=[N+]([O-])c1ccc(C(O)C(CO)NP(=O)(O)CCl)cc1 (configuration not stated)	1.4	–	–	–	10
O=C(CO)NC(CO)C(O)c1ccc([N+](=O)[O-])cc1 (configuration not stated)	3.83	–	–	–	10
O=C(CF)NC(CO)C(O)c1ccc([N+](=O)[O-])cc1 (configuration not stated)	2.66	–	1.16	–	27
CC(=O)NC(CO)C(O)c1ccc([N+](=O)[O-])cc1 (configuration not stated)	4.76	–	0.48	–	34
[N-]=[N+]=NCC(=O)NC(CO)C(O)c1ccc([N+](=O)[O-])cc1 (configuration not stated)	3.03	22	–	–	60

Continued, in another order:

pKa [1]	Ki [3] [µM]	Log k (Escherichia coli [5])	Structure (SMILES)	ID50 (Escherichia coli [2]) [µM]	inhibition (Escherichia coli [4]) [%]
1.29	1.6	–	O=C(N[C@H](CO)[C@H](O)c1ccc([N+](=O)[O-])cc1)C(Cl)Cl [CHLORAMPHENICOL]	30	–
-0.6	1.1	–	CS(=O)(=O)NC(CO)C(O)c1ccc([N+](=O)[O-])cc1 (configuration not stated)	200	–
2.43	1.7	0.14	N#CCC(=O)NC(CO)C(O)c1ccc([N+](=O)[O-])cc1 (configuration not stated)	350	–
–	1	1.84	O=C(NC(CO)C(O)c1ccc([N+](=O)[O-])cc1)C(Br)Br (configuration not stated)	70	–
4.82	–	0.71	CCCC(=O)NC(CO)C(O)c1ccc([N+](=O)[O-])cc1 (configuration not stated)	–	34
3.12	–	–	O=C(NC(CO)C(O)c1ccc([N+](=O)[O-])cc1)c1ccco1 (configuration not stated)	–	10
2.86	27	1.71	O=C(CCl)NC(CO)C(O)c1ccc([N+](=O)[O-])cc1 (configuration not stated)	500	–
3.77	–	–	O=CNC(CO)C(O)c1ccc([N+](=O)[O-])cc1 (configuration not stated)	–	10
4.88	–	–	CCC(=O)NC(CO)C(O)c1ccc([N+](=O)[O-])cc1 (configuration not stated)	–	39
